Experimental findings from ChEMBL document CHEMBL3259700, “2-Amino-1,3,4-thiadiazoles in the 7-hydroxy-N-neopentyl spiropiperidine indolinyl series as potent P2Y1 receptor antagonists” (Bioorg Med Chem Lett, 2014) are described below.

Data set [1] can be described thus: Antiplatelet activity in human platelet-rich plasma assessed as inhibition of ADP-induced platelet aggregation in presence of 10 uM ADP.
Data set [2] can be described thus: Antiplatelet activity in human platelet-rich plasma assessed as inhibition of ADP-induced platelet aggregation in presence of 2.5 uM ADP.
Data set [3] can be described thus: Trough plasma concentration in rat at 0.5 mg/kg, po after 24 hrs. It is filed as ADME, organism-based. Also on record: dose 0.5 mg/kg, route oral. Conditions: read-out: Cmin. In outline: (§1)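 Cassette PK in rats, 0.5 mg/kg iv and 0.5 mg/kg p.o., vehicle 70% water, 10% ethanol, 10% cremophor, 10% N,N-dimethylacetamide; plasma trough concentrations taken 24 h after iv and p.o. dosing.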

Data set [4] in a line: Oral bioavailability in rat at 0.5 mg/kg. It is filed as ADME, organism-based. The conditions noted are these: in vivo. The method, boiled down: as §1
The nature of data set [5]: Total AUC in rat at 0.5 mg/kg, iv. The format is ADME, organism-based. Also on record: time AUCmax, dose 0.5 mg/kg, route intravenous. The conditions noted are these: in vivo. The method, boiled down: as §1
The nature of data set [6]: Clearance in rat at 0.5 mg/kg, iv and 0.5 mg/kg, po. The conditions noted are these: in vivo. It is filed as ADME, organism-based. In outline: as §1
Data set [7] can be described thus: Metabolic stability in rat liver microsomes assessed as compound remaining after 10 mins. It is filed as ADME. The conditions noted are these: read-out: Stability. In outline:
(§2)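 Test compound incubated 10 min with 0.5 µM rat or human liver microsomes; percentage of parent remaining measured.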
(Microsomes from liver hold many membrane-bound enzymes, among them those of drug oxidation.)

Data set [8] is described as follows: Metabolic stability in human liver microsomes assessed as compound remaining after 10 mins. The format is ADME. Conditions: read-out: Stability. In outline: as §2
Data set [9] is described as follows: Volume of distribution at steady state in rat at 0.5 mg/kg, iv and 0.5 mg/kg, po. It is filed as ADME, organism-based. The conditions noted are these: in vivo, read-out: Vdss. The method, boiled down:
as §1

A short description of data set [10]: Half life in rat at 0.5 mg/kg, iv and 0.5 mg/kg, po. The format is ADME, organism-based. Conditions: in vivo. The method, boiled down: as §1
Data set [11] is described as follows: Trough plasma concentration in rat at 0.5 mg/kg, iv after 24 hrs. The conditions noted are these: read-out: Cmin. Also on record: dose 0.5 mg/kg, route intravenous. It is filed as ADME, organism-based. In outline:
as §1

The target in data set [12] is T1, P2Y purinoceptor 1 (Homo sapiens, UniProt P47900). The data set is described as follows: Displacement of [33P]2-MeS-ADP from human cloned P2Y1 receptor expressed in HEK293 cells by SPA analysis. The format is cell-based.
For data set [13], the target named is T1, P2Y purinoceptor 1. The data set is described as follows: Inhibition of P2Y1 receptor in human washed platelets assessed as decrease in 2-methylthio-ADP-induced calcium signal transduction pathway activation by FLIPR assay. The format is functional.

T1 sequence (P47900 whole entry): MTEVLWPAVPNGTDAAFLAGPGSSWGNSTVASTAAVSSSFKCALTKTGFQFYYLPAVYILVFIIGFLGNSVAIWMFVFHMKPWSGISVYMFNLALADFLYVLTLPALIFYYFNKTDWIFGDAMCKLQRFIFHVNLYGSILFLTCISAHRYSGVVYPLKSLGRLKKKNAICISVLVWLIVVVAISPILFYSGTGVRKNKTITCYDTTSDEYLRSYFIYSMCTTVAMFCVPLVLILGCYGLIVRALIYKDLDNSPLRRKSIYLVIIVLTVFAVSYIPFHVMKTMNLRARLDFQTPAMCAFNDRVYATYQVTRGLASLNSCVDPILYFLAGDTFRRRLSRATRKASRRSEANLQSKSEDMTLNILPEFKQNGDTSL

Take `CC(C)(C)c1ccccc1Oc1ncccc1NC(=O)Nc1ccc(OC(F)(F)F)cc1`: the IC50 (as a rule, the concentration at which inhibition is half-maximal) in data set [1] is 11000 nM.
With `CC(C)(C)c1ccccc1Oc1ncccc1Nc1nnc(-c2ccc(C(F)(F)F)cc2)s1`, the 50% inhibitory concentration (IC50) in [2] amounted to 7500 nM.
Take `CN(C)CC(C)(C)COc1cccc(-c2sc(Nc3cccnc3Oc3ccccc3C(C)(C)C)nc2C(F)(F)F)c1`: the results for the IC50 in data set [1] and in data set [2] were 57000 nM and 5200 nM, respectively.
`CC(C)(C)CN1CCC2(CC1)CN(c1ccccc1NC(=O)Nc1nc3ccc(Cl)nc3s1)c1c(O)ccc(Cl)c12`: the concentration at 24 h in data set [3] came to 4.1 nM; in data set [11], 10 nM. The bioavailability (in general, the share of a dose that reaches the circulation, judged against a reference dose that is usually intravenous) in data set [4] is 36%. In data set [5], the area under the curve (AUC) – broadly, the area under the concentration-time curve, a measure of exposure – came out at 1.33 µM·h. This compound came in with a clearance in data set [6] of 10 mL/min/kg. Besides, the remaining at 10 min in data set [7] was found to be 86%; in [8], 100%. The half-maximal inhibitory concentration (IC50) in [1] came to 130 nM. The Vd in data set [9] worked out at 5.4 L/kg. Besides, the half-life – broadly, the time in which the quantity being followed falls by half – in data set [10] was 9.9 h. On P2Y purinoceptor 1 [12], the Ki (as a rule, the dissociation constant of the complex between target and ligand, obtained from inhibition or displacement) worked out at 8 nM.
`CC(C)(C)CN1CCC2(CC1)CN(c1ccccc1Nc1nnc(-c3ccccc3)s1)c1c(O)ccc(C(F)(F)F)c12`: the figures for the IC50 (in data set [1]; on P2Y purinoceptor 1 [13]) were 990 nM and 0.19 nM, respectively. In addition, the inhibitory constant (Ki) at P2Y purinoceptor 1 [12] came out at 9.6 nM.
With `CC(C)(C)CN1CCC2(CC1)CN(c1ccccc1Nc1nc(-c3ccccc3)ns1)c1c(O)ccc(Cl)c12`, the IC50 in data set [1] was determined as 5400 nM; on P2Y purinoceptor 1 [13], 6.4 nM.
Take `CC(C)(C)CN1CCC2(CC1)CN(c1ccccc1Nc1nnc(-c3ccccc3)o1)c1c(O)ccc(Cl)c12`: the IC50 was more than 10000 nM in data set [1] and 49 nM at P2Y purinoceptor 1 [13]. Besides, the Ki at P2Y purinoceptor 1 [12] amounted to 6.2 nM.
With `CC(C)(C)CN1CCC2(CC1)CN(c1ccccc1Nc1cc(-c3ccccc3)on1)c1c(O)ccc(Cl)c12`, the IC50 in [1] was determined as 9000 nM.
Turning to `CC(C)(C)CN1CCC2(CC1)CN(c1ccccc1Nc1nc(-c3ccccc3)cs1)c1c(O)ccc(Cl)c12`, the half-inhibitory concentration (IC50) was more than 10000 nM in data set [1] and 54 nM on P2Y purinoceptor 1 [13]. This compound also returned an inhibitory constant (Ki) on P2Y purinoceptor 1 [12] of 20 nM.
In the case of `CC(C)(C)CN1CCC2(CC1)CN(c1ccccc1Nc1ncc(-c3ccccc3)s1)c1c(O)ccc(Cl)c12`, the IC50 in data set [1] stood at 3700 nM; at P2Y purinoceptor 1 [13], 2.3 nM. At P2Y purinoceptor 1 [12], the Ki is 17 nM.
Consider `Cc1ccc(-c2ccc(Nc3ccccc3N3CC4(CCN(CC(C)(C)C)CC4)c4c(Cl)ccc(O)c43)nc2)cc1`, for which, in data set [1], the half-maximal inhibitory concentration (IC50) was more than 10000 nM. Moreover, affinity on P2Y purinoceptor 1 [12] was put at a Ki of 343 nM.
On the same counts, the results for `CC(C)(C)CN1CCC2(CC1)CN(c1ccccc1Nc1ccc(-c3ccccc3)nn1)c1c(O)ccc(Cl)c12` are more than 40000 nM and 511 nM.
`CC(C)(C)CN1CCC2(CC1)CN(c1ccccc1Nc1cnc(-c3ccccc3)cn1)c1c(O)ccc(Cl)c12`: the half-maximal inhibitory concentration (IC50) in data set [1] is more than 40000 nM. The compound further showed an inhibitory constant (Ki) on P2Y purinoceptor 1 [12] of 49 nM.
With `CC(C)(C)CN1CCC2(CC1)CN(c1ccccc1Nc1nnc(-c3ccc(C(F)(F)F)cc3)s1)c1c(O)ccc(C(F)(F)F)c12`, the concentration at 24 h came to 12 nM in [3] and 46 nM in data set [11]. In [4], this compound came in with a bioavailability of 22%. In data set [5], this compound came in with an area under the curve (AUC) of 4.63 µM·h. Besides, the clearance in [6] came out at 4 mL/min/kg. Besides, the figures for the remaining at 10 min in [7] and in data set [8] were 87% and 86%, respectively. The results for the half-maximal inhibitory concentration (IC50) (in data set [1]; on P2Y purinoceptor 1 [13]) were 450 nM and 0.08 nM, respectively. For the same compound, the Vd in [9] came out at 6 L/kg. For the same compound, in data set [10], the half-life is 24 h.
As for `CC(C)(C)CN1CCC2(CC1)CN(c1ccccc1Nc1nnc(-c3ccc(C(C)(C)C)cc3)s1)c1c(O)ccc(C(F)(F)F)c12`, the results for the concentration at 24 h in [3] and in data set [11] were 3.6 nM and 54 nM, respectively. This compound had a bioavailability in data set [4] of 14%. Moreover, in data set [5], the exposure (AUC) was 6.96 µM·h. In addition, the clearance in [6] came to 1.8 mL/min/kg. In addition, the remaining at 10 min is 84% in [7] and 82% in data set [8]. For the same compound, the results for the half-inhibitory concentration (IC50) (in data set [1]; at P2Y purinoceptor 1 [13]) were 870 nM and 0.21 nM, respectively. In addition, the Vd in data set [9] was determined as 1.2 L/kg. The compound also had a half-life in data set [10] of 13 h.
`CC(C)(C)CN1CCC2(CC1)CN(c1ccccc1Nc1nnc(-c3ccc(C(C)(C)C)cc3)s1)c1c(O)ccc(C#N)c12`: the IC50 in data set [1] is 1200 nM; on P2Y purinoceptor 1 [13], 0.34 nM. On P2Y purinoceptor 1 [12], this compound registered a Ki of 9.7 nM.
`COC(=O)c1ccc(O)c2c1C1(CCN(CC(C)(C)C)CC1)CN2c1ccccc1Nc1nnc(-c2ccc(C(C)(C)C)cc2)s1`: the IC50 was determined as 840 nM in data set [1] and 0.32 nM at P2Y purinoceptor 1 [13].
Take `CC(C)(C)CN1CCC2(CC1)CN(c1ccccc1Nc1nnc(-c3ccc(OC(F)(F)F)cc3)s1)c1c(O)ccc(F)c12`: the IC50 in [1] worked out at 1600 nM; at P2Y purinoceptor 1 [13] it was 2.7 nM. On P2Y purinoceptor 1 [12], this compound returned an inhibition constant Ki of 5.3 nM.
On to `CC(C)(C)CN1CCC2(CC1)CN(c1ccccc1Nc1nnc(-c3ccc(OC(F)(F)F)cc3)s1)c1c(O)ccc(Cl)c12`, for which the concentration at 24 h in data set [3] was determined as 30 nM; in [11] it was 95 nM. In addition, the bioavailability in [4] stood at 28%. In data set [5], this compound came in with an AUC of 6.21 µM·h. Moreover, the clearance in [6] was determined as 2.1 mL/min/kg. Further, the values for the remaining at 10 min in data set [7] and in [8] were 94% and 99%, respectively. In addition, the figures for the IC50 (in data set [1]; on P2Y purinoceptor 1 [13]) were 900 nM and 0.63 nM, respectively. Also, the Vd in data set [9] stood at 2.1 L/kg. Also, the half-life in data set [10] is 12 h.
Turning to `CC(C)(C)CN1CCC2(CC1)CN(c1ccccc1Nc1nnc(-c3ccccc3Cl)s1)c1c(O)ccc(Cl)c12`, the IC50 in data set [1] worked out at 11000 nM; on P2Y purinoceptor 1 [13], 9.8 nM.
Consider `CC(C)(C)CN1CCC2(CC1)CN(c1ccccc1Nc1nnc(-c3cccc(Cl)c3)s1)c1c(O)ccc(Cl)c12`, for which the figures for the IC50 (in data set [1]; at P2Y purinoceptor 1 [13]) were 2600 nM and 3.6 nM, respectively.
Take `CC(C)(C)CN1CCC2(CC1)CN(c1ccccc1Nc1nnc(-c3ccc(Cl)cc3)s1)c1c(O)ccc(Cl)c12`: the IC50 in data set [1] came to 1300 nM; at P2Y purinoceptor 1 [13], 1.6 nM.
With `CC(C)(C)CN1CCC2(CC1)CN(c1ccccc1Nc1nnc(-c3cnccn3)s1)c1c(O)ccc(Cl)c12`, the remaining at 10 min in data set [7] was 37%. Further, the IC50 in data set [1] worked out at 930 nM; on P2Y purinoceptor 1 [13], 1.5 nM.
On the same counts, the results for `Cc1cc(-c2nnc(Nc3ccccc3N3CC4(CCN(CC(C)(C)C)CC4)c4c(Cl)ccc(O)c43)s2)n(C)n1` are 75%, 900 nM and 0.2 nM.
